From ChEMBL document CHEMBL4715745, “Synthesis and biological evaluation of novel FK228 analogues as potential isoform selective HDAC inhibitors” (Eur J Med Chem, 2016)

Key:
[1] = biological target: Histone deacetylase 1 (Homo sapiens, UniProt Q13547); test: Inhibition of human HDAC1 expressed in 293T cells using Ac-KGLGK(Ac)-MCA as substrate incubated for 30 mins in presence of 0.1 mM DTT by fluorescence plate reader assay; design: species or system HEK293T
[2] = biological target: T1, Protein deacetylase HDAC6 (Mus musculus, UniProt Q9Z2V5); test: Inhibition of mouse HDAC6 expressed in 293T cells using Ac-KGLGK(Ac)-MCA as substrate incubated for 30 mins in presence of 0.1 mM DTT by fluorescence plate reader assay; design: species or system HEK293T
T1 sequence (Q9Z2V5 whole entry): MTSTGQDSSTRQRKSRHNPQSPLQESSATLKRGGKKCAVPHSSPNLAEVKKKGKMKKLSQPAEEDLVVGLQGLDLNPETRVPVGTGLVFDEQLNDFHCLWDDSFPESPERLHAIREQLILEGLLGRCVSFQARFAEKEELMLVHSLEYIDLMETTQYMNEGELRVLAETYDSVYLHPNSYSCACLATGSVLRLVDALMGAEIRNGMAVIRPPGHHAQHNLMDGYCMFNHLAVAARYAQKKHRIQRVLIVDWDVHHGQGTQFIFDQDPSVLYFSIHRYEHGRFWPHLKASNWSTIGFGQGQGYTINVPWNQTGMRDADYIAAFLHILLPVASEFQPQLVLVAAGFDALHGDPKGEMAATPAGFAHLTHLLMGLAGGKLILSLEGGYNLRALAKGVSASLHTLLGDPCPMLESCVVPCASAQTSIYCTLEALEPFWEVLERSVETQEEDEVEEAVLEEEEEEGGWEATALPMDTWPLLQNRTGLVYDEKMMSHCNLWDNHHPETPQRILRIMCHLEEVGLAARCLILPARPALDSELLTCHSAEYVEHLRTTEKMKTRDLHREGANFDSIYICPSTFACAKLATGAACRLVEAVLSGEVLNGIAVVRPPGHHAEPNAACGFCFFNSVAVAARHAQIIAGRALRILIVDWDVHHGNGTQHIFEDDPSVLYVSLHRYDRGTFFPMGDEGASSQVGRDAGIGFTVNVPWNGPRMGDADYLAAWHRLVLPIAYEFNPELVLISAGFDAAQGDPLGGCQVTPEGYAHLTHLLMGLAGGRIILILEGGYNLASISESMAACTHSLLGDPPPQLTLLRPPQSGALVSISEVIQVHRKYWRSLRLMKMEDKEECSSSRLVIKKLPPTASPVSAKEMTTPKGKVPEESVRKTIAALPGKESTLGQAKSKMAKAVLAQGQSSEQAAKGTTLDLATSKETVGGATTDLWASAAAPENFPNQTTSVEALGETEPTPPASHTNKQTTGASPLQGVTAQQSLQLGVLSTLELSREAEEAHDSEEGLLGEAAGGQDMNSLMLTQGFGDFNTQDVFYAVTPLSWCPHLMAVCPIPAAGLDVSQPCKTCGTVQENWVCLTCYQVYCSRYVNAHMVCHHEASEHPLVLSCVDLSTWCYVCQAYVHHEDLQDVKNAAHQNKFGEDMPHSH
In short: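 HDAC enzyme assay run in the presence of 0.1 mM dithiothreitol (DTT); IC₅₀ determined.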

[3] = Selectivity index, ratio of IC50 for mouse HDAC6 expressed in 293T cells to IC50 for human HDAC1 expressed in 293T cells using Ac-KGLGK(Ac)-MCA as substrate incubated for 30 mins in presence of 0.1 mM DTT by fluorescence plate reader assay; conditions: 0.5 h
In short: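 Ratio of HDAC6 IC₅₀ to HDAC1 IC₅₀, taken as selectivity for class I HDAC1 over class II HDAC6. Both enzyme assays were run in the presence of 0.1 mM DTT.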

[4] = Growth inhibition of human HBC4 cells measured after 48 hrs by sulforhodamine B assay; type: functional
In short: (§1)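 Panel of 39 human cancer cell lines tested at the Japanese Foundation for Cancer Research. Five concentrations per compound, spanning 10⁻¹¹–10⁻⁷ M, 10⁻¹⁰–10⁻⁶ M or 10⁻⁸–10⁻⁴ M, were used to build dose-response curves. GI₅₀ is the concentration giving 50% growth inhibition relative to control.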

[5] = Growth inhibition of human BSY1 cells measured after 48 hrs by sulforhodamine B assay; type: functional; conditions: BSY-1; in short: as §1
[6] = Growth inhibition of human HBC5 cells measured after 48 hrs by sulforhodamine B assay; type: functional; in short: as §1
[7] = system: MCF7; test: Growth inhibition of human MCF7 cells measured after 48 hrs by sulforhodamine B assay; type: functional; in short: as §1
[8] = system: MDA-MB-231; test: Growth inhibition of human MDA-MB-231 cells measured after 48 hrs by sulforhodamine B assay; type: functional; in short: as §1
[9] = system: U-251; test: Growth inhibition of human U-251 cells measured after 48 hrs by sulforhodamine B assay; type: functional; in short: as §1
[10] = system: SF-268; test: Growth inhibition of human SF-268 cells measured after 48 hrs by sulforhodamine B assay; type: functional; in short: as §1
[11] = system: SF-295; test: Growth inhibition of human SF-295 cells measured after 48 hrs by sulforhodamine B assay; type: functional; in short: as §1
[12] = system: SF-539; test: Growth inhibition of human SF-539 cells measured after 48 hrs by sulforhodamine B assay; type: functional; in short: as §1
[13] = system: SNB-75; test: Growth inhibition of human SNB-75 cells measured after 48 hrs by sulforhodamine B assay; type: functional; in short: as §1
[14] = system: SNB-78; test: Growth inhibition of human SNB-78 cells measured after 48 hrs by sulforhodamine B assay; type: functional; in short: as §1
[15] = system: HCC 2998; test: Growth inhibition of human HCC 2998 cells measured after 48 hrs by sulforhodamine B assay; type: functional; in short: as §1
[16] = system: KM12; test: Growth inhibition of human KM12 cells measured after 48 hrs by sulforhodamine B assay; type: functional; in short: as §1
[17] = system: HT-29; test: Growth inhibition of human HT-29 cells measured after 48 hrs by sulforhodamine B assay; type: functional; in short: as §1
[18] = system: HCT-15; test: Growth inhibition of human HCT-15 cells measured after 48 hrs by sulforhodamine B assay; type: functional; in short: as §1
[19] = system: HCT-116; test: Growth inhibition of human HCT-116 cells measured after 48 hrs by sulforhodamine B assay; type: functional; in short: as §1
[20] = system: NCI-H23; test: Growth inhibition of human NCI-H23 cells measured after 48 hrs by sulforhodamine B assay; type: functional; in short: as §1
[21] = system: NCI-H226; test: Growth inhibition of human NCI-H226 cells measured after 48 hrs by sulforhodamine B assay; type: functional; in short: as §1
[22] = system: NCI-H522; test: Growth inhibition of human NCI-H522 cells measured after 48 hrs by sulforhodamine B assay; type: functional; in short: as §1
[23] = system: NCI-H460; test: Growth inhibition of human NCI-H460 cells measured after 48 hrs by sulforhodamine B assay; type: functional; in short: as §1
[24] = system: A549; test: Growth inhibition of human A549 cells measured after 48 hrs by sulforhodamine B assay; type: functional; in short: as §1
[25] = system: DMS-273; test: Growth inhibition of human DMS-273 cells measured after 48 hrs by sulforhodamine B assay; type: functional; in short: as §1
[26] = system: DMS-114; test: Growth inhibition of human DMS-114 cells measured after 48 hrs by sulforhodamine B assay; type: functional; in short: as §1
[27] = system: LOX IMVI; test: Growth inhibition of human LOX IMVI cells measured after 48 hrs by sulforhodamine B assay; type: functional; in short: as §1
[28] = system: OVCAR-3; test: Growth inhibition of human OVCAR-3 cells measured after 48 hrs by sulforhodamine B assay; type: functional; in short: as §1
[29] = system: OVCAR-4; test: Growth inhibition of human OVCAR-4 cells measured after 48 hrs by sulforhodamine B assay; type: functional; in short: as §1
[30] = system: OVCAR-5; test: Growth inhibition of human OVCAR-5 cells measured after 48 hrs by sulforhodamine B assay; type: functional; in short: as §1
[31] = system: OVCAR-8; test: Growth inhibition of human OVCAR-8 cells measured after 48 hrs by sulforhodamine B assay; type: functional; in short: as §1
[32] = system: SK-OV-3; test: Growth inhibition of human SK-OV-3 cells measured after 48 hrs by sulforhodamine B assay; type: functional; in short: as §1
[33] = system: RXF 631; test: Growth inhibition of human RXF 631 cells measured after 48 hrs by sulforhodamine B assay; type: functional; in short: as §1
[34] = system: ACHN; test: Growth inhibition of human ACHN cells measured after 48 hrs by sulforhodamine B assay; type: functional; in short: as §1
[35] = system: St-4; test: Growth inhibition of human St-4 cells measured after 48 hrs by sulforhodamine B assay; type: functional; in short: as §1
[36] = system: MKN-1; test: Growth inhibition of human MKN-1 cells measured after 48 hrs by sulforhodamine B assay; type: functional; in short: as §1
[37] = system: MKN-7; test: Growth inhibition of human MKN-7 cells measured after 48 hrs by sulforhodamine B assay; type: functional; in short: as §1
[38] = system: MKN-28; test: Growth inhibition of human MKN-28 cells measured after 48 hrs by sulforhodamine B assay; type: functional; in short: as §1
[39] = system: MKN-45; test: Growth inhibition of human MKN-45 cells measured after 48 hrs by sulforhodamine B assay; type: functional; in short: as §1
[40] = system: MKN-74; test: Growth inhibition of human MKN-74 cells measured after 48 hrs by sulforhodamine B assay; type: functional; in short: as §1
[41] = system: DU-145; test: Growth inhibition of human DU-145 cells measured after 48 hrs by sulforhodamine B assay; type: functional; in short: as §1
[42] = system: PC-3; test: Growth inhibition of human PC-3 cells measured after 48 hrs by sulforhodamine B assay; type: functional; in short: as §1

Sequence of Histone deacetylase 1 (Q13547 whole entry): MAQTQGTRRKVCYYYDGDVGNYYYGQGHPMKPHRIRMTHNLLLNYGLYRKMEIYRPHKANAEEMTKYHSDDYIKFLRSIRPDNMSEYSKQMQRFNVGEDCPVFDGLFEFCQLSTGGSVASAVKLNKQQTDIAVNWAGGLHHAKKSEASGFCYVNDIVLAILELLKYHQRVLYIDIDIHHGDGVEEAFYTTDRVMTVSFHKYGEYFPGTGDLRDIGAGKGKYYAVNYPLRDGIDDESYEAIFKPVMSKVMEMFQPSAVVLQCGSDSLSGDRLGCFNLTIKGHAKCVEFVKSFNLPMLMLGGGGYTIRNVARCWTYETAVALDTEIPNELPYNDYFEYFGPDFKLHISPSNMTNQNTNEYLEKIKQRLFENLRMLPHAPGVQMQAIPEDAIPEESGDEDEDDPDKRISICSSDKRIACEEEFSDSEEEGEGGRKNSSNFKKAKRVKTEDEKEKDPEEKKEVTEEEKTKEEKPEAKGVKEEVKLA

For `C/C=C1\NC(=O)[C@H]2CSSCC/C=C/[C@H](CC(=O)N[C@H](C(C)C)C(=O)N2)OC(=O)CNC1=O`, the IC50 [1] was 0.0047 µM, the IC50 [2] was 0.859 µM and the “Ratio IC50” value [3] was 182. It also gave a GI50 [4] of 0.17 µM, a GI50 [5] of 0.2 µM and a GI50 [6] of 0.63 µM. The GI50 [7] was 0.19 µM, the GI50 [8] was 0.053 µM and the GI50 [9] was 0.12 µM. It also gave a GI50 [10] of 0.11 µM, a GI50 [11] of 0.28 µM and a GI50 [12] of 0.01 µM. The GI50 [13] was 0.01 µM, the GI50 [14] was 0.01 µM and the GI50 [15] was 0.032 µM. For the same molecule, the GI50 [16] was 0.045 µM, the GI50 [17] was 0.042 µM and the GI50 [18] was 20 µM. It also gave a GI50 [19] of 0.026 µM, a GI50 [20] of 0.13 µM and a GI50 [21] of 0.41 µM. It also gave a GI50 [22] of 0.01 µM, a GI50 [23] of 0.056 µM and a GI50 [24] of 0.052 µM. It also gave a GI50 [25] of 0.23 µM, a GI50 [26] of 0.043 µM and a GI50 [27] of 0.025 µM. For the same molecule, the GI50 [28] was 0.064 µM, the GI50 [29] was 0.27 µM and the GI50 [30] was 0.049 µM. It also gave a GI50 [31] of 0.054 µM, a GI50 [32] of 0.063 µM and a GI50 [33] of 0.23 µM. For the same molecule, the GI50 [34] was 0.46 µM, the GI50 [35] was 1.1 µM and the GI50 [36] was 0.073 µM. The GI50 [37] was 0.38 µM, the GI50 [38] was 1.4 µM and the GI50 [39] was 1.9 µM. It also gave a GI50 [40] of 0.1 µM, a GI50 [41] of 0.039 µM and a GI50 [42] of 0.17 µM.
